By IC50 is commonly meant the point on the concentration scale where inhibition reaches its midpoint. One may read the Ki as a measure of affinity in units of concentration, obtained from inhibition or displacement. Read a low Ki as tighter binding.

The structures appear in SMILES notation. Calls of active or inactive are those of the source. The rule behind the calls is not given here. Some results are limits rather than exact numbers.

The target in one assay is T1, Adenosine receptor A2b (Homo sapiens, UniProt P29275).
T1 sequence (P29275 whole entry): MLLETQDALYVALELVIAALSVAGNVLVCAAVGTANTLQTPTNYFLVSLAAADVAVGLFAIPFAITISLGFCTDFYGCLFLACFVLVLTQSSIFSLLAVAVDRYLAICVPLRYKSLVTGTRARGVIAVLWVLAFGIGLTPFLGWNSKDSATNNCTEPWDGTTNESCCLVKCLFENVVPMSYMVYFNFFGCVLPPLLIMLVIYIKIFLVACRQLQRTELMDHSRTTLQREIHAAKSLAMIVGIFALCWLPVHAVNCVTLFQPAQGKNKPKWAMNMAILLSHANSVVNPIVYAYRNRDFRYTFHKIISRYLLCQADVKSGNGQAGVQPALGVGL
Put plainly: Antagonist activity at human A2B receptor expressed in CHO cells assessed as inhibition of NECA-mediated cAMP accumulation. In kind it is functional, cell-based. A digest of the protocol: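 hA2B-expressing CHO cells, 48 h after plating, were preincubated 15 min at 37 °C in DMEM with ADA 1 U/mL and Ro20-1724 20 μM. Antagonist (1 nM–10 μM) was added for 15 min at 37 °C, then 100 nM NECA. Reaction stopped with 0.4 N HCl, lysate neutralized with 4 N KOH, and cAMP measured by competitive protein binding.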
(In general: Changes in cAMP serve as a functional read-out for many G protein-coupled receptors.)

For another assay, the target named is T2, Adenosine receptor A3 (Homo sapiens, UniProt P0DMS8).
T2 sequence (P0DMS8 whole entry): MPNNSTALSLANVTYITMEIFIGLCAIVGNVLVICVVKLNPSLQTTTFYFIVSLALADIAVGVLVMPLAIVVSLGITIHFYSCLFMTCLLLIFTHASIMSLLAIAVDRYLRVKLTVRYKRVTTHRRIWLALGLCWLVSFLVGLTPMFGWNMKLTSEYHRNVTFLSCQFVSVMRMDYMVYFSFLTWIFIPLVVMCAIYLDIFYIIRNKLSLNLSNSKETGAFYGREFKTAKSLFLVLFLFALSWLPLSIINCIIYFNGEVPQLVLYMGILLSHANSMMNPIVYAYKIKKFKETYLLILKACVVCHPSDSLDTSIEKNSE
Nature of the assay: Displacement of [125I]AB-MECA from human A3 adenosine receptor expressed in CHO cell membrane. In kind it is cell membranes. (Loss of bound radioactivity is the signal in a displacement assay; it reports binding, not function.)

For the next assay, the target named is T3, Adenosine receptor A1 (Homo sapiens, UniProt P30542).
T3 sequence (P30542 whole entry): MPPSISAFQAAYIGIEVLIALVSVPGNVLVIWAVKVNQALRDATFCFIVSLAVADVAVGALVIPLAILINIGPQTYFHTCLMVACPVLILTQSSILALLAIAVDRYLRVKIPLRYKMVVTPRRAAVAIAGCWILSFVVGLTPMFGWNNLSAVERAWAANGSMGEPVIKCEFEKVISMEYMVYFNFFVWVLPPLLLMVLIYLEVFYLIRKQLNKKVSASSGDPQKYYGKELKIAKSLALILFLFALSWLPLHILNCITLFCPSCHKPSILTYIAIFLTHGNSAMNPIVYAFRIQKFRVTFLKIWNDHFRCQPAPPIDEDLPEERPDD
Put plainly: Displacement of [3H]DPCPX from human A1 adenosine receptor expressed in CHO cell membrane. In kind it is cell membranes.

The target in assay [1] is T4, Adenosine receptor A2b (Homo sapiens) (UniProt P29275).
T4 sequence (whole entry): T1 sequence (P29275 whole entry)
Nature of the assay: Antagonist activity at A2B receptor in human Caco2 cells assessed as reversal of NECA-induced cell death at 0.1 to 50 nM after 24 hrs by MTS assay. In kind it is functional, cell-based. The following applies: Caco-2. The method in brief: (§1)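 Caco-2 cells grown in DMEM with 10% FBS, 2 mM L-glutamine and penicillin/streptomycin at 37 °C, 5% CO2, seeded at 5000 cells/well. Next day, antagonist (0.1–50 nM) added, alone or 5 min before 100 nM NECA, for 24 h. Viability read by MTS formazan absorbance at 490 nm. Background subtracted, expressed as % untreated control, duplicate or triplicate, ≥3 experiments.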
In general terms: Tetrazolium assays rely on reduction of a dye to a coloured formazan, in cell work by metabolically active cells.

The target in another assay is Adenosine receptor A2a (Homo sapiens, UniProt P29274). Nature of the assay: Displacement of [3H]NECA from human A2A adenosine receptor expressed in CHO cell membrane. In kind it is cell membranes.
The target of assay [2] is T4, Adenosine receptor A2b (Homo sapiens). Nature of the assay: Induction of A2B receptor-mediated cell viability of human Caco2 cells assessed as cell survival at 0.1 to 50 nM after 24 hrs by MTS assay. In kind it is cell-based. As to conditions: Caco-2. The method in brief:
as §1

Adenosine receptor A2a, sequence (P29274 whole entry): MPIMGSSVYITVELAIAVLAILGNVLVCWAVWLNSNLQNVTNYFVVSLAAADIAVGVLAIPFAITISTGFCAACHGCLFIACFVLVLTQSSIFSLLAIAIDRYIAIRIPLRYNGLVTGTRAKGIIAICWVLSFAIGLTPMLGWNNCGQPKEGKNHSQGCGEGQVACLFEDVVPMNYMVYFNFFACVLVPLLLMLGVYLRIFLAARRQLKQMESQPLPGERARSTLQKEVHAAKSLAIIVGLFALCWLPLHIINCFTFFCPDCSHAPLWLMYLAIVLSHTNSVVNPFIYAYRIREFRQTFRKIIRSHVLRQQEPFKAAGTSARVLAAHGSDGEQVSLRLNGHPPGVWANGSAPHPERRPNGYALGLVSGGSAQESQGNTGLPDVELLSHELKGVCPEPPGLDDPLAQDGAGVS

Consider `O=c1c(-c2ccccc2)nnc2n(-c3ccc(Cl)cc3)c3ccccc3n12`, for which the IC50 on Adenosine receptor A2b came out at 2.42 nM. Besides, the Ki at Adenosine receptor A3 was above 1000 nM; on Adenosine receptor A1 it was 1360 nM; on Adenosine receptor A2a, above 10000 nM. In addition, in assay [1], the inhibition entry is “Active”. For the same compound, in assay [2], the result was inactive.

`O=c1c(-c2ccccc2)nnc2n(CCc3ccccc3)c3ccccc3n12`: the IC50 on Adenosine receptor A2b is 2.5 nM. In addition, the figures for the inhibition constant (Ki) on Adenosine receptor A3, at Adenosine receptor A1 and at Adenosine receptor A2a were 328 nM, above 10000 nM and above 10000 nM, respectively. Also, the inhibition entry in assay [1] is “Active”. Besides, the result in assay [2] was inactive.

Take `O=c1c(-c2ccco2)nnc2n(Cc3ccccc3)c3ccccc3n12`: at Adenosine receptor A2b, the IC50 stood at 10 nM. For the same compound, the figures for the Ki on Adenosine receptor A3, at Adenosine receptor A1 and on Adenosine receptor A2a were above 1000 nM, above 10000 nM and 156 nM, respectively.

Regarding `Oc1c(-c2ccccc2)nnc2nc3ccccc3n12`, the half-inhibitory concentration (IC50) at Adenosine receptor A2b is 1.4 nM. Also, the Ki is above 1000 nM at Adenosine receptor A3 and 728 nM at Adenosine receptor A1. Further, the inhibition entry in assay [1] is “Active”. Further, the outcome in assay [2] was inactive.

With `Cn1c2ccccc2n2c(=O)c(-c3ccco3)nnc12`, the IC50 on Adenosine receptor A2b is 20.4 nM. For the same compound, the Ki at Adenosine receptor A3 was above 1000 nM; at Adenosine receptor A1 it was 211 nM; on Adenosine receptor A2a, 2610 nM.

For `O=c1c(-c2ccco2)nnc2n(CCc3ccccc3)c3ccccc3n12`, the concentration for half-maximal inhibition (IC50) on Adenosine receptor A2b is 5.34 nM. Further, the values for the Ki at Adenosine receptor A3, on Adenosine receptor A1 and at Adenosine receptor A2a were above 1000 nM, above 10000 nM and 15.8 nM, respectively.

With `O=c1c(-c2ccccc2)nnc2n(Cc3ccccc3)c3ccccc3n12`, the IC50 on Adenosine receptor A2b was found to be 54.3 nM. For the same compound, the results for the inhibitory constant (Ki) on Adenosine receptor A3, at Adenosine receptor A1 and at Adenosine receptor A2a were above 1000 nM, 299 nM and above 10000 nM, respectively.

As for `O=c1c(-c2ccccc2)nnc2n(-c3ccccc3)c3ccc(Cl)cc3n12`, the 50% inhibitory concentration (IC50) on Adenosine receptor A2b stood at 3.1 nM. In addition, the Ki at Adenosine receptor A3 is above 1000 nM; on Adenosine receptor A1 it was above 10000 nM; at Adenosine receptor A2a, above 10000 nM. In addition, the inhibition entry in assay [1] was “Active”. The result in assay [2] was inactive.

Consider `O=c1c(-c2ccccc2)nnc2n(-c3ccccc3)c3ccccc3n12`, for which the IC50 at Adenosine receptor A2b stood at 15 nM. In addition, the results for the Ki at Adenosine receptor A3, at Adenosine receptor A1 and on Adenosine receptor A2a were above 1000 nM, 83 nM and above 10000 nM, respectively.

With `Oc1c(-c2ccco2)nnc2nc3ccccc3n12`, the IC50 on Adenosine receptor A2b was found to be 15.3 nM. Also, the inhibition constant (Ki) is above 1000 nM at Adenosine receptor A3 and 25 nM on Adenosine receptor A1.

With `O=c1c(-c2ccco2)nnc2n(-c3ccccc3)c3ccccc3n12`, the IC50 on Adenosine receptor A2b was found to be 3200 nM. In addition, the Ki at Adenosine receptor A3 was above 1000 nM; on Adenosine receptor A1, above 10000 nM; on Adenosine receptor A2a, 3280 nM. Further, the inhibition result in assay [1] is “Active”.

In the case of `O=c1c(-c2ccco2)nnc2n(-c3ccccc3)c3ccc(Cl)cc3n12`, the IC50 on Adenosine receptor A2b turned out to be 7850 nM. The inhibitory constant (Ki) at Adenosine receptor A3 was above 1000 nM; at Adenosine receptor A1, above 10000 nM; at Adenosine receptor A2a, above 10000 nM. Moreover, the inhibition entry in assay [1] is “Active”.

For `O=c1c(-c2ccco2)nnc2n(-c3ccc(Cl)cc3)c3ccccc3n12`, the IC50 on Adenosine receptor A2b was 2.11 nM. The inhibition constant (Ki) on Adenosine receptor A3 is 702 nM; at Adenosine receptor A1, above 10000 nM; at Adenosine receptor A2a, 50.6 nM. In assay [1], the inhibition result is “Active”. Moreover, the result in assay [2] was inactive.

`Cn1c2ccccc2n2c(=O)c(-c3ccccc3)nnc12`: the IC50 on Adenosine receptor A2b worked out at 58 nM. For the same compound, the results for the Ki at Adenosine receptor A3, on Adenosine receptor A1 and at Adenosine receptor A2a were above 1000 nM, 62 nM and above 10000 nM, respectively.
